Results: ChEMBL document CHEMBL1142960, “Synthesis and structure-activity relationships for 2,4-dinitrobenzamide-5-mustards as prodrugs for the Escherichia coli nfsB nitroreductase in gene therapy” (J Med Chem, 2007)
In brackets after ≈: the same amount, converted by molar mass.

What was measured:
[1] = Partition coefficient at pH 7.4 by shake-flask method; type: physicochemical; details: octanol/water
Summary of the method: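 Octanol-water partition coefficient by shake-flask at pH 7.4, reported with SEM.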

V79 [2] = experiment: Antiproliferative activity against chinese hamster wild-type V79 NTR-ve cells after 18 hrs; type: functional, cell-based; details: Cricetulus griseus, V79, 18 h
V79 [3] = experiment: Antiproliferative activity against chinese hamster V79 NTRpuro cells after 18 hrs; type: functional, cell-based; details: Cricetulus griseus, V79, 18 h
V79 [4] = experiment: Selectivity ratio of IC50 for V79 NTR-ve cells to IC50 for V79 NTRpuro cells; type: functional, Cricetulus griseus
EMT6 [5] = experiment: Antiproliferative activity against mouse wild type EMT6 NTR-ve cells after 18 hrs; type: functional, cell-based; details: EMT6, 18 h
EMT6 [6] = experiment: Antiproliferative activity against mouse EMT6 NTRpuro cells after 18 hrs; type: functional, cell-based; details: EMT6, 18 h
EMT6 [7] = experiment: Selectivity ratio of IC50 for EMT6 NTR-ve cells to IC50 forEMT6 NTRpuro cells; type: functional, Mus musculus
WiDr [8] = experiment: Antiproliferative activity against human wild type WiDr NTR-ve cells after 18 hrs; type: functional, cell-based
WiDr [9] = experiment: Antiproliferative activity against human WiDr NTRneo cells after 18 hrs; type: functional, cell-based
WiDr [10] = experiment: Selectivity ratio of IC50 for WiDr NTR-ve cells to IC50 for WiDr NTRneo cells; type: functional, Homo sapiens
[11] = Antiproliferative activity against human wild type Skov3 NTR-ve cells after 18 hrs; type: functional, cell-based
V79 [12] = experiment: Clonogenic survival of V79 NTRoua cells after 5 hrs by MCL assay; type: functional, Cricetulus griseus
[13] = Antiproliferative activity against human Skov3 NTRneo cells after 18 hrs; type: functional, cell-based; details: SK-OV-3, 18 h
[14] = Selectivity ratio of IC50 for Skov3 NTR-ve cells to IC50 for Skov3 NTRneo cells; type: functional, Homo sapiens
V79 [15] = experiment: Clonogenic survival of 3% V79 NTRpuro cells in co-cultures with 97% V79 NTRoua after 5 hrs by MCL assay; type: functional, Cricetulus griseus
Summary of the method: (§1)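 Multicellular layer cocultures of 3% V79-NTRpuro activators and 97% V79oua NTR-ve targets (ouabain-resistant), exposed to prodrug for 5 h. MCLs were then trypsin-dissociated and plated in ouabain or puromycin selective media for clonogenic survival. C10 (10% survival) interpolated for activators and targets; AC/TC ratio derived. Mean with SEM or range over independent experiments.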

V79 [16] = experiment: Clonogenic survival of 97% V79 NTRoua cells in co-cultures with 3% V79 NTRpuro cells after 5 hrs by MCL assay; type: functional, Cricetulus griseus; summary of the method: as §1
[17] = Toxicity in ip dosed CD1 nude mouse in DMSO; type: organism-based; details: in vivo
Summary of the method: (§2)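 Maximum tolerated dose (MTD) determined in CD-1 nude mice after a single i.p. injection of prodrug, given in the vehicle named in each line.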

V79 [18] = experiment: Clonogenic survival ratio of 3% V79 NTRpuro cells to 97% V79 NTRoua cells in co-culture; type: functional, Cricetulus griseus; summary of the method: as §1
EMT6 [19] = experiment: Antitumor activity against mixed mouse EMT6/EMT6 NTRpuro cells injected in CD1 nude mouse assessed as cell kill at 1780 umol/kg, ip in DMSO after 18 hrs; type: functional
WiDr [20] = experiment: Antitumor activity against mixed human 10% WiDr NTRneo/ 90% WiDr tumor cells injected in CD1 nude mouse assessed as growth delay at 1780 umol/kg, ip in DMSO; type: functional
Summary of the method: (§3)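 WiDr-NTRneo tumours (100% NTR+ve, or 1:9 NTR+ve:NTR-ve mixtures) in CD-1 nude mice, given a single i.p. dose at MTD. Read-out is median growth delay to 15 mm mean diameter, plus tumours not palpable 100 days after treatment. Aziridine given at 200 µmol/kg as positive control in every experiment.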

[21] = Solubility in alpha MEM; type: physicochemical
Summary of the method: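 Solubility (mM) in α-MEM with 5% fetal calf serum at ambient temperature, measured by HPLC.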

[22] = Stability in alpha MEM at 37 degC after 24 hrs; type: physicochemical; details: read-out: Stability
Summary of the method: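 Percent parent compound remaining, by HPLC, after holding in α-MEM with 5% fetal calf serum at 37 °C for 24 h.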

WiDr [23] = experiment: Antitumor activity against human 100% WiDr NTRneo tumor cells injected in CD1 nude mouse assessed as growth delay at 1780 umol/kg, ip in DMSO; type: functional; summary of the method: as §3
EMT6 [24] = experiment: Antitumor activity against mixed mouse EMT6/EMT6 NTRpuro cells injected in CD1 nude mouse assessed as cell kill at 1000 umol/kg, ip in DMSO after 18 hrs; type: functional
WiDr [25] = experiment: Antitumor activity against mixed human 10% WiDr NTRneo/ 90% WiDr tumor cells injected in CD1 nude mouse assessed as growth delay at 1000 umol/kg, ip in DMSO; type: functional; summary of the method: as §3
WiDr [26] = experiment: Antitumor activity against human 100% WiDr NTRneo tumor cells injected in CD1 nude mouse assessed as growth delay at 1000 umol/kg, ip in DMSO; type: functional; summary of the method: as §3
[27] = Toxicity in ip dosed CD1 nude mouse in DMSO/PEG; type: organism-based; details: in vivo; summary of the method: as §2
EMT6 [28] = experiment: Antitumor activity against mixed mouse EMT6/EMT6 NTRpuro cells injected in CD1 nude mouse assessed as cell kill at 133 umol/kg, ip in DMSO/PEG after 18 hrs; type: functional
WiDr [29] = experiment: Antitumor activity against mixed human 10% WiDr NTRneo/ 90% WiDr tumor cells injected in CD1 nude mouse assessed as growth delay at 750 umol/kg, ip in DMSO; type: functional; summary of the method: as §3
WiDr [30] = experiment: Antitumor activity against human 100% WiDr NTRneo tumor cells injected in CD1 nude mouse assessed as growth delay at 133 umol/kg, ip in DMSO/PEG; type: functional; summary of the method: as §3

CS(=O)(=O)OCCN(CCBr)c1cc(C(N)=O)c([N+](=O)[O-])cc1[N+](=O)[O-]
logD [1]: 0.49
IC50 (V79 [2]): 133 µM
IC50 (V79 [3]): 0.11 µM
Ratio IC50 (V79 [4]): 1260
IC50 (EMT6 [5]): 76 µM
IC50 (EMT6 [6]): 0.05 µM
Ratio IC50 (EMT6 [7]): 1510
IC50 (WiDr [8]): 80 µM
IC50 (WiDr [9]): 0.22 µM
Ratio IC50 (WiDr [10]): 387
IC50 [11]: 135 µM
Activity (V79 [12]): >250 µM
IC50 [13]: 0.19 µM
Ratio IC50 [14]: 715
Activity (V79 [15]): 2 µM
Activity (V79 [16]): 10 µM
MTD [17]: 1780 µmol/kg
Ratio (V79 [18]): 0.2
LCK (EMT6 [19]): >3.61
Activity (WiDr [20]): 26 days
solubility [21]: 230 µM (≈ 105 µg/mL)
remaining at 24 h [22]: 71%
Activity (WiDr [23]): >82 days

CS(=O)(=O)OCCN(CCCl)c1cc(C(N)=O)c([N+](=O)[O-])cc1[N+](=O)[O-]
logD [1]: 0.42
IC50 (V79 [2]): 504 µM
IC50 (V79 [3]): 0.55 µM
Ratio IC50 (V79 [4]): 1060
IC50 (EMT6 [5]): 211 µM
IC50 (EMT6 [6]): 0.3 µM
Ratio IC50 (EMT6 [7]): 942
IC50 (WiDr [8]): 246 µM
IC50 (WiDr [9]): 0.7 µM
Ratio IC50 (WiDr [10]): 442
IC50 [11]: 522 µM
Activity (V79 [12]): >1000 µM
IC50 [13]: 0.78 µM
Ratio IC50 [14]: 697
Activity (V79 [15]): 5.3 µM
Activity (V79 [16]): 33 µM
MTD [17]: 1000 µmol/kg
Ratio (V79 [18]): 0.16
LCK (EMT6 [24]): >3.82
Activity (WiDr [25]): 38 days
Activity (WiDr [26]): >80 days

CS(=O)(=O)c1cc([N+](=O)[O-])c(C(N)=O)cc1N(CCBr)CCBr
logD [1]: 1.02
IC50 (V79 [2]): 80 µM
IC50 (V79 [3]): 0.16 µM
Ratio IC50 (V79 [4]): 508
IC50 (EMT6 [5]): 39 µM
IC50 (EMT6 [6]): 0.09 µM
Ratio IC50 (EMT6 [7]): 490
IC50 (WiDr [8]): 37 µM
IC50 (WiDr [9]): 0.58 µM
Ratio IC50 (WiDr [10]): 74
IC50 [11]: 86 µM
Activity (V79 [12]): >100 µM
IC50 [13]: 0.4 µM
Ratio IC50 [14]: 265
Activity (V79 [15]): 5.5 µM
Activity (V79 [16]): 16 µM
MTD [27]: 133 µmol/kg
MTD [17]: 750 µmol/kg
LCK (EMT6 [28]): 2.24
Activity (WiDr [29]): 36 days
solubility [21]: 70 µM (≈ 33.1 µg/mL)
remaining at 24 h [22]: 63%
Activity (WiDr [30]): >83 days
